Measured values from ChEMBL document CHEMBL4622947, “Synthesis and anti-inflammatory activity of 2-oxo-2H-chromenyl and 2H-chromenyl-5-oxo-2,5-dihydrofuran-3-carboxylates” (Bioorg Med Chem Lett, 2020).
pIC50: −log10 of the molar value. The source made the active and inactive calls. No cut-off for these calls is given here.

How the values were obtained:
[1] = Cytotoxicity against human U937 cells assessed as cell viability at 20 uM relative to control; format: cell-based, U-937; conditions: read-out: Activity
U-937 [2] = assay: Antiinflammatory activity in human U937 cells assessed as inhibition of PMA/LPS-stimulated TNFalpha production at 20 uM after 24 hrs by ELISA relative to control; format: functional; conditions: U-937, 24 h
Procedure, shortened: (§1)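 TNF-α from U937 cells was quantified by ELISA. Percent inhibition was read at 20 μM, and IC50 (μM) was reported as mean ± error.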

U-937 [3] = assay: Antiinflammatory activity in human U937 cells assessed as inhibition of PMA/LPS-stimulated IL-6 production at 20 uM after 24 hrs by ELISA; format: functional, cell-based
U-937 [4] = assay: Antiinflammatory activity in human U937 cells assessed as inhibition of PMA/LPS-stimulated TNFalpha production after 24 hrs by ELISA; format: functional, cell-based; conditions: U-937, 24 h; procedure, shortened: as §1
Mus musculus [5] = assay: Antiinflammatory activity in BALB/c mouse assessed as inhibition of LPS-induced TNFalpha production at 100 mg/kg, administered for 3 days followed by LPS stimulation by ELISA; format: functional, organism-based
Procedure, shortened: (§2)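 BALB/c mice were pre-treated with 100 mg/kg test compound for three consecutive days, then challenged with LPS at 10 mg/kg IP. Serum TNF-α and IL-6 were measured by ELISA and compared with LPS-only and vehicle control groups. Values are mean ± S.E.M., n = 5.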

Mus musculus [6] = assay: Antiinflammatory activity in BALB/c mouse assessed as inhibition of LPS-induced IL6 production at 100 mg/kg, administered for 3 days followed by LPS stimulation by ELISA; format: functional, organism-based; procedure, shortened: as §2
U-937 [7] = assay: Antiinflammatory activity in human U937 cells assessed as inhibition of PMA/LPS-stimulated TNFalpha production at 1 uM after 24 hrs by ELISA relative to control; format: functional; conditions: U-937, 24 h

With COC(=O)C1=C(OC)C(=O)OC1C1=C(Cl)c2ccc3ccccc3c2OC1 (configuration not stated) the viability at 20 µM [1] was 80.2%, the inhibition at 20 µM (U-937 [2]) was 29.1% and the inhibition (U-937 [3]) was “inactive”.

In the case of COC(=O)C1=C(OC)C(=O)OC1c1c(Cl)c2ccccc2oc1=O (configuration not stated), the viability at 20 µM [1] was 78.3%, the inhibition at 20 µM (U-937 [2]) was 27.1% and the inhibition (U-937 [3]) was “inactive”.

For COC(=O)C1=C(OC)C(=O)OC1c1c(Cl)c2cc(-c3ccccc3)ccc2oc1=O (configuration not stated), the viability at 20 µM [1] was 82.3%, the inhibition at 20 µM (U-937 [2]) was 44.2% and the inhibition (U-937 [3]) was “inactive”.

In the case of COC(=O)C1=C(OC)C(=O)OC1C1=C(Cl)c2cc(Br)ccc2OC1 (configuration not stated), the viability at 20 µM [1] was 94.3%, the inhibition at 20 µM (U-937 [2]) was 80.2% and the inhibition (U-937 [3]) was “inactive”. For the same compound, the pIC50 (U-937 [4]) was 4.89.

For COC(=O)C1=C(OC)C(=O)OC1C1=C(Cl)c2cc(C)ccc2OC1 (configuration not stated), the viability at 20 µM [1] was 88.5%, the inhibition at 20 µM (U-937 [2]) was 35.6% and the inhibition (U-937 [3]) was “inactive”.

In the case of CCOC(=O)C1=C(OCC)C(=O)OC1c1c(Cl)c2ccccc2oc1=O (configuration not stated), the viability at 20 µM [1] was 75.9%, the inhibition at 20 µM (U-937 [2]) was 40.7% and the inhibition (U-937 [3]) was “inactive”.

In the case of CCOC(=O)C1=C(OCC)C(=O)OC1C1=C(Cl)c2cc(C)ccc2OC1 (configuration not stated), the viability at 20 µM [1] was 81.6%, the inhibition at 20 µM (U-937 [2]) was 6.4% and the inhibition (U-937 [3]) was “inactive”.

In the case of CCOC(=O)C1=C(OCC)C(=O)OC1c1c(Cl)c2cc(-c3ccccc3)ccc2oc1=O (configuration not stated), the viability at 20 µM [1] was 83.1%, the inhibition at 20 µM (U-937 [2]) was 20% and the inhibition (U-937 [3]) was “inactive”.

For COC(=O)C1=C(OC)C(=O)OC1C1=C(Cl)c2cc(C)c(C)cc2OC1 (configuration not stated), the viability at 20 µM [1] was 90.7%, the inhibition at 20 µM (U-937 [2]) was 49.7% and the inhibition (U-937 [3]) was “inactive”.

In the case of CCOC(=O)C1=C(OCC)C(=O)OC1c1c(Cl)c2cc(Cl)ccc2oc1=O (configuration not stated), the inhibition (Mus musculus [5]) was “Active”, the inhibition (Mus musculus [6]) was “Active” and the viability at 20 µM [1] was 90.7%. The inhibition at 20 µM (U-937 [2]) was 97.1%, the inhibition (U-937 [3]) was “inactive” and the pIC50 (U-937 [4]) was 6.37.

With CCOC(=O)C1=C(OCC)C(=O)OC1c1c(Cl)c2cc(C)cc(C)c2oc1=O (configuration not stated) the viability at 20 µM [1] was 96.8%, the inhibition at 20 µM (U-937 [2]) was 80.2% and the inhibition (U-937 [3]) was “inactive”. The pIC50 (U-937 [4]) was 5.96.

With CCOC(=O)C1=C(OCC)C(=O)OC1C1=C(Cl)c2cc(Cl)ccc2OC1 (configuration not stated) the viability at 20 µM [1] was 79.4%, the inhibition at 20 µM (U-937 [2]) was 75.9% and the inhibition (U-937 [3]) was “inactive”. It also gave a pIC50 (U-937 [4]) of 4.97.

In the case of COC(=O)C1=C(OC)C(=O)OC1C1=C(Cl)c2ccccc2OC1 (configuration not stated), the viability at 20 µM [1] was 88.1%, the inhibition at 20 µM (U-937 [2]) was 95.5% and the inhibition (U-937 [3]) was “inactive”. For the same compound, the pIC50 (U-937 [4]) was 4.73.

With CCOC(=O)C1=C(OCC)C(=O)OC1c1c(Cl)c2cc(C)c(C)cc2oc1=O (configuration not stated) the viability at 20 µM [1] was 79%, the inhibition at 20 µM (U-937 [2]) was 26.8% and the inhibition (U-937 [3]) was “inactive”.

In the case of COC(=O)C1=C(OC)C(=O)OC1c1c(Cl)c2cc(Cl)ccc2oc1=O (configuration not stated), the viability at 20 µM [1] was 93.1%, the inhibition at 20 µM (U-937 [2]) was 75% and the inhibition (U-937 [3]) was “inactive”. For the same compound, the pIC50 (U-937 [4]) was 5.20.

With COC(=O)C1=C(OC)C(=O)OC1C1=C(Cl)c2cc(Cl)ccc2OC1 (configuration not stated) the viability at 20 µM [1] was 84.6%, the inhibition at 20 µM (U-937 [2]) was 19.4% and the inhibition (U-937 [3]) was “inactive”.

In the case of COC(=O)C1=C(OC)C(=O)OC1c1c(Cl)c2cc(C)c(C)cc2oc1=O (configuration not stated), the viability at 20 µM [1] was 75.9%, the inhibition at 20 µM (U-937 [2]) was 34.9% and the inhibition (U-937 [3]) was “inactive”.

For CCOC(=O)C1=C(OCC)C(=O)OC1C1=C(Cl)c2c(ccc(C)c2C)OC1 (configuration not stated), the viability at 20 µM [1] was 85.2%, the inhibition at 20 µM (U-937 [2]) was 29.7% and the inhibition (U-937 [3]) was “inactive”.

For CCOC(=O)C1=C(OCC)C(=O)OC1c1c(Cl)c2cc(C)ccc2oc1=O (configuration not stated), the viability at 20 µM [1] was 79.8%, the inhibition at 20 µM (U-937 [2]) was 32.3% and the inhibition (U-937 [3]) was “inactive”.

In the case of COC(=O)C1=C(OC)C(=O)OC1c1c(Cl)c2cc(C)ccc2oc1=O (configuration not stated), the viability at 20 µM [1] was 84.3%, the inhibition at 20 µM (U-937 [2]) was 14.8% and the inhibition (U-937 [3]) was “inactive”.

In the case of CCOC(=O)C1=C(OCC)C(=O)OC1C1=C(Cl)c2ccccc2OC1 (configuration not stated), the viability at 20 µM [1] was 88.9%, the inhibition at 20 µM (U-937 [2]) was 50.6% and the inhibition (U-937 [3]) was “inactive”.

With CCOC(=O)C1=C(OCC)C(=O)OC1C1=C(Cl)c2cc(Br)ccc2OC1 (configuration not stated) the viability at 20 µM [1] was 87.2%, the inhibition at 20 µM (U-937 [2]) was 73.3% and the inhibition (U-937 [3]) was “inactive”. It also gave a pIC50 (U-937 [4]) of 5.49.

For COC(=O)C1=C(OC)C(=O)OC1c1c(Cl)c2cc(Br)ccc2oc1=O (configuration not stated), the viability at 20 µM [1] was 85.3%, the inhibition at 20 µM (U-937 [2]) was 76.9% and the inhibition (U-937 [3]) was “inactive”. For the same compound, the pIC50 (U-937 [4]) was 7.15.

For CCOC(=O)C1=C(OCC)C(=O)OC1C1=C(Cl)c2cc(C)c(C)cc2OC1 (configuration not stated), the viability at 20 µM [1] was 93.4%, the inhibition at 20 µM (U-937 [2]) was 96.1% and the inhibition (U-937 [3]) was “inactive”. It also gave a pIC50 (U-937 [4]) of 4.95.

In the case of CCOC(=O)C1=C(OCC)C(=O)OC1c1c(Cl)c2cc(Br)ccc2oc1=O (configuration not stated), the viability at 20 µM [1] was 83%, the inhibition at 20 µM (U-937 [2]) was 91% and the inhibition (U-937 [3]) was “inactive”. For the same compound, the pIC50 (U-937 [4]) was 7.33.

In the case of CCOC(=O)C1=C(OCC)C(=O)OC1C1=C(Cl)c2ccc(C)c(C)c2OC1 (configuration not stated), the viability at 20 µM [1] was 89.9%, the inhibition at 20 µM (U-937 [2]) was 23.3% and the inhibition (U-937 [3]) was “inactive”.

For COC(=O)C1=C(OC)C(=O)OC1c1c(Cl)c2cc(C)cc(C)c2oc1=O (configuration not stated), the viability at 20 µM [1] was 86.1%, the inhibition at 20 µM (U-937 [2]) was 44.9% and the inhibition (U-937 [3]) was “inactive”.

For CCOC(=O)C1=C(OCC)C(=O)OC1C1=C(Cl)c2ccc3ccccc3c2OC1 (configuration not stated), the viability at 20 µM [1] was 83.6%, the inhibition at 20 µM (U-937 [2]) was 4.1% and the inhibition (U-937 [3]) was “inactive”.

For COC(=O)C1=C(OC)C(=O)OC1C1=C(Cl)c2c(ccc(C)c2C)OC1 (configuration not stated), the inhibition (Mus musculus [5]) was “Active”, the inhibition (Mus musculus [6]) was “Active” and the viability at 20 µM [1] was 92.1%. The inhibition at 20 µM (U-937 [2]) was 70.4%, the inhibition (U-937 [3]) was “inactive” and the pIC50 (U-937 [4]) was 6.85.

For C[C@]12C=CC(=O)C=C1CC[C@@H]1[C@@H]2[C@@H](O)C[C@@]2(C)[C@H]1CC[C@]2(O)C(=O)CO [PREDNISOLONE], the pIC50 (U-937 [4]) was 7.48 and the inhibition at 1 µM (U-937 [7]) was 98%.

In the case of COC(=O)C1=C(OC)C(=O)OC1C1=C(Cl)c2ccc(C)c(C)c2OC1 (configuration not stated), the viability at 20 µM [1] was 93.8%, the inhibition at 20 µM (U-937 [2]) was 45.7% and the inhibition (U-937 [3]) was “inactive”.
